Screening data as filed in PubChem BioAssay.
PAD4 FP inh – blocks human protein arginine deiminase 4. Q9UM07. recombinant PAD4, RCA probe fluorescence polarization. inhibition, % at 6.36 µM. 330,000 tested, 0.41% active. AID 485272;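 active = percent inhibition above a cutoff equal to the mean of all tested compounds plus 3 SD, cut at about 15% in these data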;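 also: 0% = PAD4 with RCA probe and DMSO and 100% = probe without PAD4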
Apaf1 inhib – human Apaf-1 inhibition; reconstituted apoptosome caspase-3 activity, DEVD-Rh110 fluorescence; inhibition, % at 20 µM; 330,000 tested, 0.71% active; AID 489030; active = inhibition of at least 40% at 20 µM;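 also: plate controls were DMSO wells for no effect and DEVD-CHO caspase inhibitor wells for full effect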
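System: reconstituted apoptosome with Apaf-1, cytochrome c, caspase-9, procaspase-3, dATP; Signal: Rh110 fluorescence intensity; Schedule: 30 min compound preincubation, 50 min activation, room temperature; Reagent: cytochrome c trigger plus (Z-DEVD)2-Rh110 caspase-3 substrate.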
PRMT1 FP inh – PRMT1 (human) inhibition, primary screen; recombinant PRMT1, activity-based probe fluorescence polarization; 370,000 tested, 1.3% active; Q99873; inhibition, % at 2.79 µM; AID 652257;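 active = inhibition above about 21% made by adding two undisclosed values, limit read from the data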
TDP2 inh – blocks human TDP2 phosphodiesterase activity; O95551; recombinant TDP2, T5PNP hydrolysis, p-nitrophenol absorbance 415 nm; inhibition, % at 12.8 µM; 370,000 tested, 0.34% active; AID 720702;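 active = inhibition above the mean of all tested compounds plus 3 SD, set per campaign, cut at about 25% in these data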;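 also: 0% = DMSO with enzyme and 100% = buffer with substrate but no TDP2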
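Test system: human TDP2 enzyme; Input: 120 nM TDP2 per well; Buffer or medium: Mg2+-containing Tris-HCl buffer, pH 7.5; Reagent: 5 mM T5PNP; Dosing: 12.8 µM single point, 1% DMSO; Incubation: reaction 2 h, 37 °C; Detection: p-Nitrophenol epi absorbance; Read-out: % inhibition relative to enzyme-containing and enzyme-free wells; Replicates: single well per compound.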
GSTO1 counter – blocks human GSTO1 in RBBP9 counter-screen. recombinant GSTO1, activity-based probe fluorescence polarization. inhibition, % at 5.96 µM. 300,000 tested, 1.1% active. AID 1974;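 active = inhibition above the campaign mean inhibition plus 3 SD, cut at about 35% in these data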;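 also: 0% = GSTO1-1 with DMSO and 100% = wells lacking GSTO1-1 enzyme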
PRMT1 confirm – PRMT1 (human) inhibition, FP confirmation; 3,300 tested, 42% active; inhibition, % at 2.79 µM; recombinant His-PRMT1, activity-based probe fluorescence polarization; shares compounds with PRMT1 FP inh; AID 687036;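 active = mean inhibition across replicates above the hit cutoff derived for the earlier primary screen, cut at about 22% in these data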
* hit, by the source's call; . = no result given. This is a sample that favours compounds with a hit; in the whole collection about 2.6% have one here.

SMILES | PAD4 FP inh | Apaf1 inhib | PRMT1 FP inh | TDP2 inh | GSTO1 counter | PRMT1 confirm
O=C(/C=C/c1ccco1)NC(=S)Nc1ccc(Cl)cn1 | -4 | 3 | 29* | -1 | 8 | -3
CCC(CC)c1nnc(NC(=O)COc2ccc3c(c2)OCO3)s1 | -1 | 9 | 42* | -25 | 1 | -1
Cc1[nH]n(-c2ccccc2)c(=O)c1CCO | -4 | 6 | 9 | 3 | 8 | .
CNC(=S)N/N=C/c1c(Cl)cccc1Cl | 1 | -15 | 2 | 9 | 6 | .
O=C(O)c1cc(-c2ccco2)nc2ccc(Br)cc12 | 1 | 14 | 35* | 7 | -30 | 7
CC(NC(=O)CSc1nc2c(c(C(F)(F)F)n1)CCc1ccccc1-2)c1ccccc1 (centres undefined) | 1 | 11 | -4 | 8 | 4 | .
NS(=O)(=O)c1ccc(CNC(=S)Nc2ccc(F)c(Cl)c2)cc1 | -2 | -3 | 3 | 5 | -5 | .
CCN(CC)C(=O)[C@H]1C[C@H](CC(=O)NCCCN(C)C)C(=O)N2CCc3c([nH]c4cc(-c5ccco5)ccc34)[C@]12C | -7 | 35 | 1 | 2 | . | .
N#CSCC(=O)c1cccc2ccccc12 | 8 | . | 60* | -12 | 12 | 47*
CCOC(=O)c1ccc(NC(=S)N2CCSC2c2ccc(Br)cc2)cc1 (centres undefined) | -1 | 7 | 82* | 10 | 0 | 5
COC1=C(Nc2ccc(OC)cc2)C(=O)C(OC)=C(Nc2ccc(OC)cc2)C1=O | . | . | -1 | 3 | . | .
COc1ccccc1CN(Cc1cc2c(C)ccc(C)c2[nH]c1=O)Cc1nnnn1Cc1ccco1 | -8 | 36 | 37* | -16 | -2 | 6
CCOc1ccc(N2C(=O)CC(NCC#N)C2=O)cc1 (centres undefined) | -1 | -3 | 33* | 10 | 7 | 46*
Cc1ccccc1C(=O)NNC(=S)NC(=O)COc1ccccc1 | 6 | -10 | 44* | -14 | -3 | 9
O=C1CS(=O)(=O)c2ccccc2N1 | -2 | 0 | -1 | 1 | 2 | .
CN(CC(=O)Nc1cccc(F)c1)C(=O)C1CC(=O)N(Cc2ccccc2)C1 (centres undefined) | 5 | -4 | 0 | -11 | 1 | .
CC(=O)N(C1=C(O)c2ccccc2C(=O)C1=O)C1CCCCC1 | -4 | 6 | 0 | 1 | 0 | .
C=C(C)CSc1nnc(-c2cc(-c3ccccc3)n[nH]2)n1N | . | . | 0 | 10 | . | .
Cn1ncc2c(=S)nc(Cl)[nH]c21 | . | . | 31* | -13 | . | 6
S=c1[nH]nc(-c2ccccc2)n1/N=C/C=C/c1ccco1 | 5 | 14 | 10 | 3 | 31 | .
CC(C)(C)C(=O)n1nc(-c2ccccc2)oc1=O | -2 | 0 | -1 | 2 | 4 | .
CCCN(C(=O)c1cn(CCC)c2ccccc12)c1ccc(Oc2cccnc2)cc1 | . | . | -4 | -14 | . | .
O=C(CN1C(=O)CC(c2ccco2)Sc2ccccc21)Nc1ccccc1F (centres undefined) | 2 | 9 | 58* | 1 | 16 | 19
CC(=O)C(Cl)C(=O)Nc1ccccc1 (centres undefined) | . | . | 18 | 6 | . | .
Cc1ccc(NC(=O)OC[C@@H]2CSCCS(=O)(=O)N2)cc1 | . | . | 0 | 2 | . | .
SMILES | PAD4 FP inh | Apaf1 inhib | PRMT1 FP inh | TDP2 inh | GSTO1 counter | PRMT1 confirm
CCN1CC=C2C(C#N)=C(N)C(C#N)(C#N)C(CCc3ccccc3)C2C1 (centres undefined) | 20* | 8 | 49* | -4 | 1 | 25*
O=[N+]([O-])c1ccc(N2CCCCC2)nc1N1CCCCC1 | -2 | 11 | 4 | -4 | 7 | .
COC(=O)[C@]12C[C@H](CC(=O)NCCCCc3ccccc3)C(=O)N(CCc3ccc(OC)c(OC)c3)C1=C[C@H](C1CCCC1)O[C@@H]2C | . | . | 7 | -3 | . | .
O=C(O)c1ccc2[nH]c3c(c2c1)CSCC3 | 1 | -8 | . | . | 17 | .
O=C1c2ccccc2-c2onc3ccc(N4CCCC4)c1c23 | . | . | 90* | 17 | . | 74*
COc1ccc(NC(=O)CC2SC(=Nc3ccccc3)NC2=O)cc1 (centres undefined) | -3 | 4 | 2 | 4 | 14 | .
Cc1ccc(-c2csc(Nc3ccc(S(N)(=O)=O)cc3)n2)o1 | -6 | -17 | 72* | -14 | -1 | 40*
COc1ccc(C2=Nn3c(nnc3C3CCCCC3)SC2)cc1 | . | . | 0 | 4 | . | .
COc1ccc(CCN2C(=O)CC(NC34CC5CC(CC(C5)C3)C4)C2=O)cc1OC (centres undefined) | -5 | 5 | 67* | 2 | -3 | 2
CC(C)C[C@H](NC(=O)N1CCn2c1nc1ccccc12)C(=O)N[C@@H](C(=O)O)c1ccccc1 | -5 | -2 | -1 | 8 | 7 | .
O=C(NCc1ccccn1)c1cccc(S(=O)(=O)Nc2ccc(SC(F)F)cc2)c1 | 6 | 2 | 78* | -15 | 4 | 40*
CC1CC(=O)N(c2ccc(C(C)C)cc2)C(=O)C1 | -4 | 1 | -2 | -3 | 6 | .
O=C1C=CC(=O)N1CCCCCCCCCCN1C(=O)C=CC1=O | . | . | 82* | -13 | . | 98*
CCN(CC)C1CC(=O)N(c2cccc(Cl)c2)C1=O (centres undefined) | 0 | -8 | 34* | 0 | 3 | 29*
O=C(CSc1nnc(-c2ccc(Cl)cc2)n1-c1ccccc1)Nc1ccc(Oc2ccccc2)cc1 | . | . | 4 | 2 | . | .
CN=C(c1ccco1)n1c(=S)nc(-c2ccco2)n(C)c1=S | -1 | 17 | 30* | -13 | 8 | 23*
COc1ccc(CN(CCN2CCOCC2)C(=O)c2cc(F)cc(F)c2)cc1OC | . | . | -2 | 6 | . | .
COC(=O)c1c(N2C(=O)CC(Sc3ccccc3C(=O)O)C2=O)sc(C)c1C (centres undefined) | 10 | 9 | 64* | -3 | 4 | 51*
COCCCNC(=S)N/N=C/c1ccc(OC)cc1 | 0 | -5 | 29* | -2 | 3 | 2
COc1ccc(CCN(/C=C2\Sc3ccccc3C2=O)C(C)=O)cc1OC | 1 | 1 | 67* | -5 | -4 | 45*
CN1CCN(C(=S)c2ccc(Br)cc2)CC1 | -5 | -9 | 41* | -2 | -1 | 44*
